Assay outcomes deposited in PubChem by several laboratories.
KCNK9 block: KCNK9 potassium channel inhibitors, primary screen, HEK293 cells, thallium flux | Potassium channel subfamily K member 9 (Homo sapiens), Q9NPC2 | FluxOR thallium flux fluorescence; stronger effect = lower value | B-score at 10 µM | 310,000 compounds, 1.2% hits | AID 488922, 2010;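 active = ratio B-score over 3 SD below the library mean, with starting fluorescence within 5 SD of its mean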;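 also: negative B-score means less thallium flux so channel inhibition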
KCNK3 inh: human KCNK3 channel inhibitors, primary screen, CHO cells, FluxOR thallium flux, B-score | B-score at 10 µM | Potassium channel subfamily K member 3 (Homo sapiens), O14649 | 340,000 compounds, 0.84% hits | FluxOR fluorescence; stronger effect = lower value;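 active = B-score under library mean minus 4 SD, starting fluorescence ratio at most library mean plus 5 SD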;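 also: more negative B-score means stronger inhibition of thallium flux through KCNK3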
Target sequence (O14649 whole entry, looked up): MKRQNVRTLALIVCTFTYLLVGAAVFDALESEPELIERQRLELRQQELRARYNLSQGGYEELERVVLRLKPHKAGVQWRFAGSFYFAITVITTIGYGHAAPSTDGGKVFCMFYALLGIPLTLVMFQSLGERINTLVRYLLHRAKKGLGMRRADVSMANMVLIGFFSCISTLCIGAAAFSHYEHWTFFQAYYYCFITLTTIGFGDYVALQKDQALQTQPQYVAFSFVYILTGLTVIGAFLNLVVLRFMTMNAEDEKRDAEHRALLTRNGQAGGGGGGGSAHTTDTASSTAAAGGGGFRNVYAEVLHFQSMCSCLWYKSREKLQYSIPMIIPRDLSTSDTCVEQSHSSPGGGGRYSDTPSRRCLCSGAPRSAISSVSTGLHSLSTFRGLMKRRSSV
KCNQ1 block: inhibitors of human KCNQ1 channel, primary screen, cell-based, thallium flux, high-throughput; 310,000 compounds, 1.3% hits; Potassium voltage-gated channel subfamily KQT member 1 (Homo sapiens), P51787; B-score at 10 µM; CHO-K1 KCNQ1, FluxOR thallium flux fluorescence; stronger effect = higher value;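 active = compounds whose thallium flux B-score, printed positive for inhibition, exceeds three library SD while starting fluorescence stays within three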;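 also: channel opened by potassium depolarization with thallium stimulus after 20 min compound exposure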
KCNQ1 pot: potentiators or activators of KCNQ1 channel, primary screen, cell-based, thallium flux, high-throughput. CHO-K1 KCNQ1, thallium flux FluxOR fluorescence; stronger effect = higher value. B-score at 10 µM. AID 2648, 2010. 310,000 compounds, 0.35% hits;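 active = fluorescence ratio B-score, a plate-corrected score, at least three library SD, with initial intensity B-score within 5 SD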
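Test system: CHO-K1 cells stably expressing KCNQ1 / Medium: assay buffer / Also added: depolarizing K+/Tl+ stimulus, K2SO4 and Tl2SO4 each 12.5 mM in 5x stock / Incubation: 90 min dye loading and 20 min compound exposure, both at room temperature / Signal: thallium influx via FluxOR fluorescence, kinetic imaging / Evaluation: B score of baseline-normalized fluorescence ratio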
hERG rescue: hERG rescue from dofetilide block, primary screen, cell-based, CHO-hERG, FluxOR thallium flux, dofetilide IC70 | Voltage-gated inwardly rectifying potassium channel KCNH2 (Homo sapiens), Q12809 | dofetilide IC70 present | activation (rescue from dofetilide block), less the hit threshold, % at 10 µM | 310,000 compounds, 0.51% hits | AID 1511, 2009;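 active = activation above the mean of controls blocked by dofetilide plus 5 SD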;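 also: thallium influx through hERG after potassium depolarization seen as dye fluorescence rise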
Cl transport mod: KCC2 cotransporter modulators, thallium flux, primary screen, cell-based, HEK293 KCC2, FluoZin-2 fluorescence, MLSMR; KCC2 cells, thallium flux FluoZin-2 fluorescence; B-score of Tl+ flux slope (higher = more flux/activation; lower = inhibition) at 10 µM; 190,000 compounds, 2.2% hits; AID 1456, 2008;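 active = thallium flux slope and its plate-corrected score both differing from the plate sample mean at a set confidence after two filtering rounds, in either direction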;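 also: slope of fluorescence scaled to starting intensity during 10 to 20 s after thallium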
An asterisk follows results filed as active; i = inactive; · = no result given. The list is not random: actives were taken first. Their share in the collection is about 4.1%.

SMILES	KCNK9 block	KCNK3 inh	KCNQ1 block	KCNQ1 pot	hERG rescue	Cl transport mod
COc1cccc(OCCNc2cc(N3CCCCC3)ccc2[N+](=O)[O-])c1	-7.9*	i	i	i	-13	·
O=C1COc2cc(O)ccc21	·	i	·	·	·	·
C=CCn1c(SCN2C(=O)c3ccccc3C2=O)nc2ccc(Cl)cc2c1=O	i	i	i	9*	3	42*
CCn1nc(C)c(CNC(=O)CC2C(=O)NCCN2CC(C)C)c1C (centres undefined)	i	i	i	i	-11	-0.6
CCOc1ccccc1N1CCN(C(=O)c2cc(-c3cc(OC)ccc3OC)nc3ccccc23)CC1	i	i	6*	i	-19	·
O=C(NC1CCCCC1)C(c1cccs1)N(Cc1cccs1)C(=O)c1cccs1 (centres undefined)	i	i	8*	i	-12	0.14
O=C(NCc1ccc(F)cc1)c1noc2c1CCCC2	i	i	i	i	-5	·
CCOC(=O)CSC1=NC(=O)/C(=C\c2ccc(Cl)cc2)S1	i	i	6*	i	-12	1
Cc1ccccc1NC(=S)NC(=O)c1cncc(Br)c1	i	i	i	i	-1	29*
CCCn1c2ccccc2c2nc3ccccc3nc21	i	i	i	i	-1	0.17
c1ccc(CCn2nnnc2C(c2cccnc2)N2CCN(c3nc4ccccc4s3)CC2)cc1 (centres undefined)	i	i	i	i	-12	-1.9
O=C(Cc1ccccc1)Nc1ccccc1Oc1ccccc1	i	i	i	i	-3	-0.22
COc1cccc(N/C=C/C(=O)c2ccc(OC)c(OC)c2)c1	i	i	i	i	-2	·
Cc1ccc(C2C(/C=C3/SC(=S)NC3=O)=C(c3cccs3)Oc3ccccc32)cc1 (centres undefined)	i	i	i	8*	-7	2.5
Cc1cc([N+](=O)[O-])ccc1-c1ccc(C2Nc3ccccc3C(=O)N2O)o1 (centres undefined)	i	i	i	13*	2	8.4*
CCOC(=O)c1cc(CC)sc1NC(=O)c1cccc(N2C(=O)CCC2=O)c1	i	i	i	i	-8	-1.8
Cc1ccc(Cn2c(O)c(N=NC(=S)Nc3ccccc3F)c3ccccc32)cc1	i	i	i	i	18*	i
COc1ccc(-c2csc(NC(=O)C3=NN(c4ccccc4)C(=O)CC3)n2)cc1	i	i	i	105*	-11	-0.66
N#Cc1ccc(C(=O)Nc2nnc(-c3cccs3)o2)cc1	i	i	i	i	-5	6.7*
CC1CC(C)CN(c2ccc(C(=O)OCC(=O)NC3CCCc4ccccc43)cc2[N+](=O)[O-])C1 (centres undefined)	-6.7*	i	i	i	-13	0.72
S=C(Nc1ccccc1)Nc1ccc(Cl)cc1Cl	i	i	i	i	-8	2.4
CCC(=O)NC(=S)NNC(=O)c1ccc(OC)cc1	-7.2*	i	i	i	-7	1
COc1ccc(NC(=O)CCOc2ccccc2F)cc1S(=O)(=O)N1CCCCC1	·	i	·	·	·	·
CCCc1cc(C(=O)Nc2cccc3ccccc23)n(C)n1	i	i	i	i	-8	·
COc1ccc(C2/C=C\CN(Cc3ccncc3)CC(=O)N2Cc2ccc(F)cc2)cc1 (centres undefined)	i	i	i	i	-13	-2
SMILES	KCNK9 block	KCNK3 inh	KCNQ1 block	KCNQ1 pot	hERG rescue	Cl transport mod
COCCOC(=O)c1sc2nc[nH]c(=O)c2c1C	i	i	i	i	-5	1
CCCSc1ccc([C@@H]2[C@H]3C(=O)N(CC)C(=O)[C@H]3[C@]3(C(=O)OC)CCCN23)cc1	·	i	·	·	·	·
COC(=O)C1CCCN1C(=O)COc1ccc(Cl)cc1Br (centres undefined)	i	i	i	8*	5.1*	-0.83
O=C1C=CC(=O)c2c(O)c(CO)c(CO)c(O)c21	·	i	·	·	·	·
CN=C(c1ccc(C)cc1)n1c(=S)nc(-c2ccc(C)cc2)n(C)c1=S	i	i	i	i	-6	-0.2
Cc1ccnc(N2C(=O)c3cccc4c([N+](=O)[O-])ccc(c34)C2=O)c1	i	i	7*	i	-13	·
CCn1c(CNC(=O)c2ccc3c(c2)OCO3)nnc1SCC(=O)Nc1cc(C)ccc1OC	i	i	8*	i	-16	-0.6
CCc1ccc2c(c1)Sc1ccccc1CC2N1CCN(C)CC1 (centres undefined)	i	i	i	i	-20	·
CNC(=S)N=Nc1c(O)[nH]c2ccc(C(C)C)cc12	i	i	i	i	-13	6.6*
Cn1c(O)c(N=Nc2nc(-c3ccccc3)cs2)c2ccccc21	i	i	i	60*	35*	52*
Cc1cccc(C(=O)N2CCC(Cc3ccccc3)CC2)c1[N+](=O)[O-]	i	i	i	i	-6	-4.2*
Oc1ccccc1C=Nc1ccccc1-c1nc2ccccc2[nH]1	i	i	i	i	-7	0.66
CCC1C/C(=C\c2cc(OC)c(OC)cc2OC)C(=O)/C(=C/c2cc(OC)c(OC)cc2OC)C1 (centres undefined)	i	-11*	7*	i	-9	·
Cc1ccc2nc3c(cc2c1)c(NC(=O)c1ccccn1)nn3CC(C)C	i	i	i	i	-24	·
CSc1ccc(/C=N/NC(=O)c2cccs2)cc1	i	i	i	46*	25*	-0.59
CCCCC(CC)C(=O)Nc1ccc(S(=O)(=O)N2CCCC2)cc1 (centres undefined)	i	i	i	i	-12	·
Cc1ccc(Cl)cc1N1CCN(S(=O)(=O)c2c(C)noc2C)CC1	i	i	6*	i	-2	·
CS(=O)(=O)NCCNc1ncc(C(F)(F)F)cc1Cl	i	i	i	i	-4	-0.56
CCN(C(=O)COC(=O)CSc1ccc([N+](=O)[O-])cc1)C1CCS(=O)(=O)C1 (centres undefined)	i	i	i	i	-9	·
COc1cccc(OCCNC(=O)Nc2cc(F)c(F)cc2Cl)c1	i	i	i	i	6.1*	-1.6
O=C(NCCc1ccccc1)C(c1ccccc1F)N(C(=O)c1csnn1)C1CC1 (centres undefined)	i	i	i	i	-12	·
